This passage reports IC50, EC50 and Selectivity results from ChEMBL document CHEMBL1127604 (J Med Chem, 1994).

The target in experiment [1] is T1, 5-hydroxytryptamine receptor 1D (Rattus norvegicus, UniProt P28565). Description: Binding affinity was measured against serotonin 5-hydroxytryptamine 1D receptor. Put shortly:
(§1)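 Radioligand binding at 5-HT1A and 5-HT1D receptors, run by the group's earlier published protocol. Each value is the arithmetic mean of at least three independent determinations.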

Experiment [2] has as its target T2, 5-hydroxytryptamine receptor 1A (Rattus norvegicus, UniProt P19327).
T2 sequence (P19327 whole entry): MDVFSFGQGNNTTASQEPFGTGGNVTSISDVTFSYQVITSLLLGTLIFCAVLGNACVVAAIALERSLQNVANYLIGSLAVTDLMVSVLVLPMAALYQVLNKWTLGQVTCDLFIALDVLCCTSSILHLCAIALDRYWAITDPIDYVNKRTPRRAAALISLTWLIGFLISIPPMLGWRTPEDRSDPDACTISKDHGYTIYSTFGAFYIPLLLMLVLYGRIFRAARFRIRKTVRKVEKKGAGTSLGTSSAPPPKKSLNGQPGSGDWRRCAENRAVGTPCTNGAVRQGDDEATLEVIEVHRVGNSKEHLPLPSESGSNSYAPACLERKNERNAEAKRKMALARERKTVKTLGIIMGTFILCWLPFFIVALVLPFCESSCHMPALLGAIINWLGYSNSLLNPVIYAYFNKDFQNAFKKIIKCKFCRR
Description: Inhibition of forskolin stimulated adenylate cyclase at 5-hydroxytryptamine 1A receptor. The class given is functional.

Experiment [3] addresses T2, 5-hydroxytryptamine receptor 1A. The experiment is described as follows: Binding affinity was measured against serotonin 5-hydroxytryptamine 1A receptor. Put shortly: as §1
Experiment [4] is described as follows: Selectivity value is the ratio between EC50 values of 5-HT1A and 5-HT1D receptors.
A short description of experiment [5]: Selectivity value is the ratio between IC50 values of 5-HT1A and 5-HT1D receptors.
Experiment [6] addresses T1, 5-hydroxytryptamine receptor 1D. The experiment is described as follows: Inhibition of forskolin stimulated adenylate cyclase at 5-hydroxytryptamine 1D receptor. Format: functional.

T1 sequence (P28565 whole entry): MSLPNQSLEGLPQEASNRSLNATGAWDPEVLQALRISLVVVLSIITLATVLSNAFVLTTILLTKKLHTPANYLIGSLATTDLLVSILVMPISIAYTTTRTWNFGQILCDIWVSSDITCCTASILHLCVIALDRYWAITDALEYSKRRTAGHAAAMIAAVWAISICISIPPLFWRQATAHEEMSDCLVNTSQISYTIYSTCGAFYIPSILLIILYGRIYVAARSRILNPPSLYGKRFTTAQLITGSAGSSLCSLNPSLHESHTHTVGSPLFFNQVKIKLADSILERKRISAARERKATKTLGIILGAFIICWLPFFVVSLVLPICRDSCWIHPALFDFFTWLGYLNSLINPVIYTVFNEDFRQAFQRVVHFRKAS

What is called IC50 is the point on the concentration scale where inhibition reaches its midpoint. The low end stands for greater potency, the high end for weaker potency. One may read the EC50 as the concentration giving half of the maximal effect. In the case of `CN1CCC[C@@H]1Cc1c[nH]c2ccc(Nc3ncccc3[N+](=O)[O-])cc12`, the IC50 in experiment [1] turned out to be 3.1 nM; in experiment [3], 33 nM. The EC50 in experiment [2] was 47 nM; in experiment [6], 1.3 nM. The Selectivity in experiment [4] was 36; in experiment [5], 11.
Take `CN1CCC(c2c[nH]c3ccc(Nc4ncccc4[N+](=O)[O-])cc23)C1` (stereo unspecified): the results for the IC50 in experiment [1] and in experiment [3] were 15 nM and 320 nM, respectively. Also, the EC50 was determined as 885 nM in experiment [2] and 2 nM in experiment [6]. Further, the results for the Selectivity in experiment [4] and in experiment [5] were 440 and 21, respectively.
For the compound `CN(C)CCc1c[nH]c2ccc(Nc3ncccc3[N+](=O)[O-])cc12`, the IC50 in experiment [1] came to 10 nM; in experiment [3], 73 nM. Moreover, the half-maximal effective concentration (EC50) worked out at 170 nM in experiment [2] and 2 nM in experiment [6]. For the same compound, the Selectivity is 85 in experiment [4] and 7 in experiment [5].
In the case of `CNS(=O)(=O)Cc1ccc2[nH]cc(CCN(C)C)c2c1`, the EC50 in experiment [2] was determined as 1300 nM. The same compound registered an IC50 in experiment [3] of 640 nM.
For `O=[N+]([O-])c1cccnc1Nc1ccc2[nH]cc(C[C@H]3CCCN3)c2c1`, the IC50 in experiment [1] amounted to 6.2 nM; in experiment [3], 120 nM. Moreover, the EC50 stood at 220 nM in experiment [2] and 1.3 nM in experiment [6]. The Selectivity in experiment [4] came out at 170; in experiment [5], 19.
